# From ChEMBL document CHEMBL4689842, “EUbOPEN Chemogenomics Library wave 1” (2021)
# System: HEK-293T
# Test: Multiplex assay against HEK293T;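 as to Population Tubulin-Different-Phenotype (%): share of the cells with healthy nuclei that show this phenotype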
# Assay type: toxicity, cell-based
# Conditions: human
# How it was run: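 Values for tubulin, mitochondrial-mass and membrane-permeability phenotypes are per cents of cells with healthy nuclei. These cells were identified by CellPathfinder machine-learning gating of live cells that had been stained at seeding with Hoechst33342, BioTracker Green Microtubule Cytoskeleton Dye, MitoTracker Red and Annexin V Alexa Fluor 680 and imaged on a CQ1 microscope at 37°C and 5% CO2 after compound addition. The gating first set Hoechst high-intensity objects apart from normal cells, then split normal cells into healthy, pyknosed or fragmented nuclei, and pyknosed cells into mitotic or apoptotic.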
# [1] = 12 h, 1 µM, compound concentration 1 uM, replicate 1
# [2] = 12 h, 1 µM, compound concentration 1 uM, replicate 2
# [3] = 12 h, 10 µM, compound concentration 10 uM, replicate 1
# [4] = 12 h, 10 µM, compound concentration 10 uM, replicate 2
# [5] = 24 h, 1 µM, compound concentration 1 uM, replicate 1
# [6] = 24 h, 1 µM, compound concentration 1 uM, replicate 2
# [7] = 24 h, 10 µM, compound concentration 10 uM, replicate 1
# [8] = 24 h, 10 µM, compound concentration 10 uM, replicate 2
# [9] = 48 h, 1 µM, compound concentration 1 uM, replicate 1
# [10] = 48 h, 1 µM, compound concentration 1 uM, replicate 2
# [11] = 48 h, 10 µM, compound concentration 10 uM, replicate 1
# [12] = 48 h, 10 µM, compound concentration 10 uM, replicate 2
smiles,measurement,setting,value
Cc1ccc2c(c1)c1c(n2CCc2ccc(C)nc2)CCN(C)C1 [LATREPIRDINE],Population Apoptotic (%),[1],65%
same,Population Fragmented Nuclei (%),[1],9%
same,Population Healthy Nuclei (%),[1],39%
same,Population Hoechst High Intensity Objects (%),[1],14%
same,Population Membrane Permeable-Phenotype (%),[1],0%
same,Population Mitochondria Different-Phenotype (%),[1],97%
same,Population Mitotic Cells (%),[1],34%
same,Population Normal (%),[1],85%
same,Population Pyknosed Nuclei (%),[1],51%
same,Population Tubulin-Different-Phenotype (%),[1],85%
same,Total Cell Count,[1],246
same,Population Apoptotic (%),[2],28%
same,Population Fragmented Nuclei (%),[2],6%
same,Population Healthy Nuclei (%),[2],38%
same,Population Hoechst High Intensity Objects (%),[2],2%
same,Population Membrane Permeable-Phenotype (%),[2],7%
same,Population Mitochondria Different-Phenotype (%),[2],64%
same,Population Mitotic Cells (%),[2],71%
same,Population Normal (%),[2],97%
same,Population Pyknosed Nuclei (%),[2],54%
same,Population Tubulin-Different-Phenotype (%),[2],39%
same,Total Cell Count,[2],209
same,Population Apoptotic (%),[3],89%
same,Population Fragmented Nuclei (%),[3],30%
same,Population Healthy Nuclei (%),[3],12%
same,Population Hoechst High Intensity Objects (%),[3],24%
same,Population Membrane Permeable-Phenotype (%),[3],8%
same,Population Mitochondria Different-Phenotype (%),[3],95%
same,Population Mitotic Cells (%),[3],10%
same,Population Normal (%),[3],75%
same,Population Pyknosed Nuclei (%),[3],57%
same,Population Tubulin-Different-Phenotype (%),[3],91%
same,Total Cell Count,[3],251
same,Population Apoptotic (%),[4],91%
same,Population Fragmented Nuclei (%),[4],5%
same,Population Healthy Nuclei (%),[4],13%
same,Population Hoechst High Intensity Objects (%),[4],4%
same,Population Mitochondria Different-Phenotype (%),[4],96%
same,Population Mitotic Cells (%),[4],8%
same,Population Normal (%),[4],95%
same,Population Pyknosed Nuclei (%),[4],80%
same,Population Tubulin-Different-Phenotype (%),[4],96%
same,Total Cell Count,[4],194
same,Population Apoptotic (%),[5],55%
same,Population Fragmented Nuclei (%),[5],7%
same,Population Healthy Nuclei (%),[5],42%
same,Population Hoechst High Intensity Objects (%),[5],14%
same,Population Membrane Permeable-Phenotype (%),[5],1%
same,Population Mitochondria Different-Phenotype (%),[5],96%
same,Population Mitotic Cells (%),[5],44%
same,Population Normal (%),[5],85%
same,Population Pyknosed Nuclei (%),[5],50%
same,Population Tubulin-Different-Phenotype (%),[5],87%
same,Total Cell Count,[5],276
same,Population Apoptotic (%),[6],29%
same,Population Fragmented Nuclei (%),[6],5%
same,Population Healthy Nuclei (%),[6],55%
same,Population Hoechst High Intensity Objects (%),[6],4%
same,Population Membrane Permeable-Phenotype (%),[6],11%
same,Population Mitochondria Different-Phenotype (%),[6],55%
same,Population Mitotic Cells (%),[6],70%
same,Population Normal (%),[6],95%
same,Population Pyknosed Nuclei (%),[6],39%
same,Population Tubulin-Different-Phenotype (%),[6],47%
same,Total Cell Count,[6],271
same,Population Apoptotic (%),[7],90%
same,Population Fragmented Nuclei (%),[7],35%
same,Population Healthy Nuclei (%),[7],16%
same,Population Hoechst High Intensity Objects (%),[7],24%
same,Population Membrane Permeable-Phenotype (%),[7],6%
same,Population Mitochondria Different-Phenotype (%),[7],96%
same,Population Mitotic Cells (%),[7],9%
same,Population Normal (%),[7],75%
same,Population Pyknosed Nuclei (%),[7],47%
same,Population Tubulin-Different-Phenotype (%),[7],93%
same,Total Cell Count,[7],242
same,Population Apoptotic (%),[8],93%
same,Population Fragmented Nuclei (%),[8],5%
same,Population Hoechst High Intensity Objects (%),[8],6%
same,Population Membrane Permeable-Phenotype (%),[8],2%
same,Population Mitochondria Different-Phenotype (%),[8],97%
same,Population Mitotic Cells (%),[8],6%
same,Population Normal (%),[8],93%
same,Population Pyknosed Nuclei (%),[8],77%
same,Population Tubulin-Different-Phenotype (%),[8],94%
same,Total Cell Count,[8],220
same,Population Apoptotic (%),[9],59%
same,Population Fragmented Nuclei (%),[9],11%
same,Population Healthy Nuclei (%),[9],61%
same,Population Hoechst High Intensity Objects (%),[9],10%
same,Population Membrane Permeable-Phenotype (%),[9],2%
same,Population Mitochondria Different-Phenotype (%),[9],62%
same,Population Mitotic Cells (%),[9],40%
same,Population Normal (%),[9],89%
same,Population Pyknosed Nuclei (%),[9],27%
same,Population Tubulin-Different-Phenotype (%),[9],67%
same,Total Cell Count,[9],332
same,Population Apoptotic (%),[10],32%
same,Population Fragmented Nuclei (%),[10],6%
same,Population Healthy Nuclei (%),[10],77%
same,Population Hoechst High Intensity Objects (%),[10],3%
same,Population Membrane Permeable-Phenotype (%),[10],8%
same,Population Mitochondria Different-Phenotype (%),[10],23%
same,Population Mitotic Cells (%),[10],67%
same,Population Normal (%),[10],96%
same,Population Pyknosed Nuclei (%),[10],16%
same,Population Tubulin-Different-Phenotype (%),[10],40%
same,Total Cell Count,[10],413
same,Population Apoptotic (%),[11],86%
same,Population Fragmented Nuclei (%),[11],41%
same,Population Healthy Nuclei (%),[11],21%
same,Population Hoechst High Intensity Objects (%),[11],24%
same,Population Mitotic Cells (%),[11],13%
same,Population Normal (%),[11],75%
same,Population Pyknosed Nuclei (%),[11],37%
same,Population Tubulin-Different-Phenotype (%),[11],94%
same,Total Cell Count,[11],246
same,Population Apoptotic (%),[12],87%
same,Population Fragmented Nuclei (%),[12],2%
same,Population Healthy Nuclei (%),[12],42%
same,Population Hoechst High Intensity Objects (%),[12],13%
same,Population Membrane Permeable-Phenotype (%),[12],2%
same,Population Mitochondria Different-Phenotype (%),[12],97%
same,Population Mitotic Cells (%),[12],12%
same,Population Normal (%),[12],86%
same,Population Pyknosed Nuclei (%),[12],55%
same,Population Tubulin-Different-Phenotype (%),[12],90%
same,Total Cell Count,[12],198
